# Experimental data reported in ChEMBL document CHEMBL1157699, “New small-size peptides possessing antifungal activity” (Bioorg Med Chem, 2010).
# Residues, ends and D or L forms follow the SMILES beside them.
# How the values were obtained:
# [1] = tested on: Cryptococcus neoformans; assay: Antifungal activity against Cryptococcus neoformans ATCC 32264 assessed as inhibition of fungal growth at 200 uM after 48 hrs by microbroth dilution method; type: functional; details: ATCC 32264, 48 h
# Method in brief: (§1)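 Cryptococcus run by CLSI M-27 A2 microbroth dilution in RPMI-1640. Peptide was diluted from DMSO stock to final 200, 100, 50, 25, 12.5, 6.25 and 3.125 µM. Inoculum was 1–5 × 10^3 CFU/ml from 24 h, 35 °C Sabouraud-chloramphenicol slants. Incubation was 48 h at 35 °C, moist and dark. % inhibition was taken from OD405 against a DMSO-containing growth control. Amphotericin B served as the positive control; tests in duplicate.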
# [2] = tested on: Cryptococcus neoformans; assay: Antifungal activity against Cryptococcus neoformans ATCC 32264 assessed as inhibition of fungal growth at 100 uM after 48 hrs by microbroth dilution method; type: functional; details: ATCC 32264, 48 h; method in brief: as §1
# [3] = tested on: Cryptococcus neoformans; assay: Antifungal activity against Cryptococcus neoformans ATCC 32264 assessed as inhibition of fungal growth at 50 uM after 48 hrs by microbroth dilution method; type: functional; details: ATCC 32264, 48 h; method in brief: as §1
# [4] = tested on: Cryptococcus neoformans; assay: Antifungal activity against Cryptococcus neoformans ATCC 32264 assessed as inhibition of fungal growth at 25 uM after 48 hrs by microbroth dilution method; type: functional; details: ATCC 32264, 48 h; method in brief: as §1
# [5] = tested on: Cryptococcus neoformans; assay: Antifungal activity against Cryptococcus neoformans ATCC 32264 assessed as inhibition of fungal growth at 12.5 uM after 48 hrs by microbroth dilution method; type: functional; details: ATCC 32264, 48 h; method in brief: as §1
# [6] = tested on: Cryptococcus neoformans; assay: Antifungal activity against Cryptococcus neoformans ATCC 32264 assessed as inhibition of fungal growth at 6.25 uM after 48 hrs by microbroth dilution method; type: functional; details: ATCC 32264, 48 h; method in brief: as §1
# [7] = tested on: Cryptococcus neoformans; assay: Antifungal activity against Cryptococcus neoformans ATCC 32264 assessed as inhibition of fungal growth at 3.125 uM after 48 hrs by microbroth dilution method; type: functional; details: ATCC 32264, 48 h; method in brief: as §1
# [8] = tested on: Candida albicans; assay: Antifungal activity against Candida albicans ATCC 10231 assessed as inhibition of fungal growth at 200 uM after 24 hrs by microbroth dilution method; type: functional; details: ATCC 10231, 24 h
# Method in brief: (§2)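 CLSI M-27 A2 broth microdilution in RPMI-1640. Peptides were taken from DMSO stocks to final 200–3.125 µM (twofold series). Inoculum was 1–5 × 10^3 CFU/ml from 24 h Sabouraud-chloramphenicol slant cultures at 35 °C. Plates were incubated 24 h at 35 °C in a moist dark chamber. OD405 was read, and % inhibition was taken against a DMSO-matched growth control. Amphotericin B served as the positive control; duplicates.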
# [9] = tested on: Candida albicans; assay: Antifungal activity against Candida albicans ATCC 10231 assessed as inhibition of fungal growth at 100 uM after 24 hrs by microbroth dilution method; type: functional; details: ATCC 10231, 24 h; method in brief: as §2
# [10] = tested on: Candida albicans; assay: Antifungal activity against Candida albicans ATCC 10231 assessed as inhibition of fungal growth at 50 uM after 24 hrs by microbroth dilution method; type: functional; details: ATCC 10231, 24 h; method in brief: as §2
# [11] = tested on: Candida albicans; assay: Antifungal activity against Candida albicans ATCC 10231 assessed as inhibition of fungal growth at 25 uM after 24 hrs by microbroth dilution method; type: functional; details: ATCC 10231, 24 h; method in brief: as §2
# [12] = tested on: Candida albicans; assay: Antifungal activity against Candida albicans ATCC 10231 assessed as inhibition of fungal growth at 12.5 uM after 24 hrs by microbroth dilution method; type: functional; details: ATCC 10231, 24 h; method in brief: as §2
# [13] = tested on: Cryptococcus neoformans; assay: Antifungal activity against Cryptococcus neoformans ATCC 32264 assessed as inhibition of fungal growth after 48 hrs by microbroth dilution method; type: functional; details: ATCC 32264, 48 h; for MIC: read-out: MIC100; method in brief: as §1
# [14] = tested on: Candida albicans; assay: Antifungal activity against Candida albicans ATCC 10231 assessed as inhibition of fungal growth after 24 hrs by microbroth dilution method; type: functional; details: ATCC 10231, 24 h; for MIC: read-out: MIC100; method in brief: as §2
# [15] = Toxicity in Poecilia reticulata assessed as mortality at 16.4 ug/ml after 72 hrs; type: organism-based; details: in vivo, read-out: Activity
# Method in brief: (§3)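 Acute toxicity in guppy (P. reticulata): 10 fish per concentration held in jars with the test solution for 96 h. Peptide added from aqueous stock diluted in DMSO to the final concentration. Dead fish counted and removed every 24 h, and condition noted. Percent mortality recorded at 96 h. Two experiments, each in triplicate.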
# [16] = Toxicity in Poecilia reticulata assessed as mortality at 16.4 ug/ml after 24 hrs; type: organism-based; details: in vivo, read-out: Activity; method in brief: as §3
# [17] = Toxicity in Poecilia reticulata assessed as mortality at 16.4 ug/ml after 48 hrs; type: organism-based; details: in vivo, read-out: Activity; method in brief: as §3
# [18] = Toxicity in Poecilia reticulata assessed as mortality at 16.4 ug/ml after 96 hrs; type: organism-based; details: in vivo, read-out: Activity; method in brief: as §3
# [19] = Toxicity in Poecilia reticulata assessed as mortality at 13.6 ug/ml after 24 hrs; type: organism-based; details: in vivo, read-out: Activity; method in brief: as §3
# [20] = Toxicity in Poecilia reticulata assessed as mortality at 13.6 ug/ml after 48 hrs; type: organism-based; details: in vivo, read-out: Activity; method in brief: as §3
# [21] = Toxicity in Poecilia reticulata assessed as mortality at 13.6 ug/ml after 72 hrs; type: organism-based; details: in vivo, read-out: Activity; method in brief: as §3
# [22] = Toxicity in Poecilia reticulata assessed as mortality at 13.6 ug/ml after 96 hrs; type: organism-based; details: in vivo, read-out: Activity; method in brief: as §3
# [23] = Toxicity in Poecilia reticulata assessed as mortality at 22.8 ug/ml after 24 hrs; type: organism-based; details: in vivo, read-out: Activity; method in brief: as §3
# [24] = Toxicity in Poecilia reticulata assessed as mortality at 22.8 ug/ml after 48 hrs; type: organism-based; details: in vivo, read-out: Activity; method in brief: as §3
# [25] = Toxicity in Poecilia reticulata assessed as mortality at 22.8 ug/ml after 72 hrs; type: organism-based; details: in vivo, read-out: Activity; method in brief: as §3
# [26] = Toxicity in Poecilia reticulata assessed as mortality at 22.8 ug/ml after 96 hrs; type: organism-based; details: in vivo, read-out: Activity; method in brief: as §3
Compound,inhibition at 200 µM [1],inhibition at 100 µM [2],inhibition at 50 µM [3],inhibition at 25 µM [4],inhibition at 12.5 µM [5],inhibition at 6.25 µM [6],inhibition at 3.125 µM [7],inhibition at 200 µM [8],inhibition at 100 µM [9],inhibition at 50 µM [10],inhibition at 25 µM [11],inhibition at 12.5 µM [12],also measured
C[C@H](N)C(=O)N[C@@H](C)C(=O)N[C@@H](C)C(=O)N[C@@H](C)C(N)=O (H-AAAA-NH2),25%,24.6%,17.3%,20.4%,11.8%,12.4%,5.93%,–,–,–,–,–,–
C[C@H](N)C(=O)N[C@@H](C)C(=O)N[C@@H](C)C(=O)N[C@@H](CCCCN)C(N)=O (H-AAAK-NH2),70.6%,62%,57.9%,43%,31.1%,0%,0%,–,–,–,–,–,–
CC[C@H](C)[C@H](NC(=O)[C@@H](N)CCCCN)C(=O)N[C@@H](CCC(N)=O)C(=O)N[C@@H](CCCNC(=N)N)C(N)=O (H-KIQR-NH2),47.6%,44.1%,30.9%,26.9%,25.1%,21.2%,20.9%,–,–,–,–,–,–
CC[C@H](C)[C@H](NC(=O)[C@H](CCC(N)=O)NC(=O)[C@@H](N)CCCCN)C(=O)N[C@@H](CCCCN)C(N)=O (H-KQIK-NH2),3.72%,0%,0%,0%,0%,0%,0%,–,–,–,–,–,–
C[C@H](NC(=O)[C@H](C)NC(=O)[C@H](C)NC(=O)[C@@H](N)CCCNC(=N)N)C(N)=O (H-RAAA-NH2),38.4%,8.45%,8.43%,8.9%,6.08%,4.96%,0%,–,–,–,–,–,–
C[C@H](NC(=O)[C@H](C)NC(=O)[C@@H](N)CCCNC(=N)N)C(=O)N[C@@H](CCCCN)C(N)=O (H-RAAK-NH2),78.6%,69.7%,67.5%,39.1%,26.3%,14.1%,0%,–,–,–,–,–,–
CC[C@H](C)[C@H](NC(=O)[C@H](C)NC(=O)[C@@H](N)CCCNC(=N)N)C(=O)N[C@@H](CCCCN)C(N)=O (H-RAIK-NH2),34.6%,29.1%,0%,0%,0%,0%,0%,–,–,–,–,–,–
CC[C@H](C)[C@H](NC(=O)[C@@H](NC(=O)[C@@H](N)CCCNC(=N)N)[C@@H](C)CC)C(=O)N[C@@H](CCCCN)C(N)=O (H-RIIK-NH2),42%,39.7%,11.5%,20.9%,12.6%,14.5%,8.74%,–,–,–,–,–,–
C[C@H](NC(=O)[C@H](CCC(N)=O)NC(=O)[C@@H](N)CCCNC(=N)N)C(=O)N[C@@H](CCCCN)C(N)=O (H-RQAK-NH2),0%,0%,0%,0%,0%,0%,0%,–,–,–,–,–,–
CC[C@H](C)[C@H](NC(=O)[C@H](CCC(N)=O)NC(=O)[C@@H](N)CCCNC(=N)N)C(=O)N[C@@H](CCCCN)C(N)=O (H-RQIK-NH2),55.4%,36.6%,18.4%,17.5%,11.2%,19.9%,12.2%,–,–,–,–,–,–
CC[C@H](C)[C@H](NC(=O)[C@H](CCC(N)=O)NC(=O)[C@@H](N)CCCNC(=N)N)C(=O)N[C@@H](CCCNC(=N)N)C(N)=O (H-RQIR-NH2),65.7%,40.2%,18.8%,19.3%,3.34%,0%,0%,–,–,–,–,–,–
C[C@@H]1[C@H](O)[C@@H](C)/C=C/C=C/C=C/C=C/C=C/C=C/C=C/[C@H](O[C@@H]2O[C@H](C)[C@@H](O)[C@H](N)[C@@H]2O)C[C@@H]2O[C@](O)(C[C@@H](O)C[C@@H](O)[C@H](O)CC[C@@H](O)C[C@@H](O)CC(=O)O[C@H]1C)C[C@H](O)[C@H]2C(=O)O [AMPHOTERICIN B],100%,100%,100%,100%,100%,100%,100%,100%,100%,100%,100%,100%,–
CC(=O)N1CCN(c2ccc(OCC3COC(Cn4ccnc4)(c4ccc(Cl)cc4Cl)O3)cc2)CC1 (stereo unspecified) [KETOCONAZOLE],100%,100%,100%,100%,100%,100%,100%,100%,100%,100%,100%,100%,–
H-NRRMKWKK-NH2,63.6%,34.8%,23.3%,6.71%,6.64%,–,–,11%,4.59%,0%,0%,0%,–
H-RQIRRWWQW-NH2,100%,100%,100%,100%,83.3%,–,–,100%,100%,100%,50.7%,19.1%,"MIC50 [13]: ≤ 12.5 µM; MIC80 [13]: ≤ 12.5 µM; MIC [13]: 25 µM; MIC50 [14]: ≤ 25 µM; MIC [14]: 50 µM; mortality at 72 h, 16.4 ug/ml [15]: 0%; mortality at 24 h, 16.4 ug/ml [16]: 0%; mortality at 48 h, 16.4 ug/ml [17]: 0%; mortality at 96 h, 16.4 ug/ml [18]: 0%"
H-RQIRRWWQWRR-NH2,100%,100%,100%,100%,51.2%,–,–,100%,100%,100%,46.6%,22.9%,"MIC50 [13]: ≤ 12.5 µM; MIC [13]: 25 µM; MIC50 [14]: ≤ 25 µM; MIC [14]: 50 µM; mortality at 24 h, 13.6 ug/ml [19]: 0%; mortality at 48 h, 13.6 ug/ml [20]: 0%; mortality at 72 h, 13.6 ug/ml [21]: 0%; mortality at 96 h, 13.6 ug/ml [22]: 0%"
H-RQWKKWWQWRR-NH2,100%,100%,100%,100%,66.2%,–,–,100%,100%,100%,67.9%,35.7%,"MIC50 [13]: ≤ 12.5 µM; MIC [13]: 25 µM; MIC50 [14]: ≤ 25 µM; MIC [14]: 50 µM; mortality at 24 h, 22.8 ug/ml [23]: 0%; mortality at 48 h, 22.8 ug/ml [24]: 0%; mortality at 72 h, 22.8 ug/ml [25]: 0%; mortality at 96 h, 22.8 ug/ml [26]: 0%"
